In ChEMBL document CHEMBL3351637 (Eur J Med Chem, 2014):
Active and inactive are the calls of the source. No cut-off for these calls is given here.

Legend:
[1] = Stability of the compound in presence of 100 mM NaCl assessed as compound mean nano particles size at 2 mg/ml by quasi-elastic light scattering method; assay type: physicochemical
Method in brief: (§1)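 Nanoassemblies formed by solvent displacement into water, 10 mM buffers (citrate or acetate pH 4.5, phosphate pH 7.5, borate or carbonate pH 10.2) or 100 mM NaCl, final 2 mg/mL. Mean diameter by quasi-elastic light scattering at 90° and 25°C, on samples diluted 1:20 in water; each value the average of five measurements.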

[2] = Stability of the compound in pH 4.5 citrate buffer assessed as compound mean nano particles size at 2 mg/ml by quasi-elastic light scattering method; assay type: physicochemical; method in brief: as §1
[3] = tested on: A549; assay: Cytotoxicity against human A549 cells after 48 hrs by SRB assay; assay type: functional, cell-based; conditions: A549, 48 h
[4] = Stability of the compound in pH 4.5 acetate buffer assessed as compound mean nano particles size at 2 mg/ml by quasi-elastic light scattering method; assay type: physicochemical; method in brief: as §1
[5] = tested on: A549; assay: Inhibition of microtubule bundle formation in human A549 cells assessed as cell detachment at 200 ug/mL incubated for 1 hr by alpha-tubulin staining based fluorescence microscopy
Method in brief: (§2)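 A549 cells seeded on glass coverslips at 50000 cells/ml, grown 24 h, then exposed 1 h to 200 µg/ml conjugate or parent drug. Fixed and permeabilized in methanol at -20°C for 6 min, blocked in PBS + 5% BSA, stained with anti-α-tubulin (1:500, 1 h, 37°C), Alexa568 secondary and DAPI nuclei, then imaged by fluorescence microscopy at 63x.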

[6] = Stability of the compound assessed as compound mean nano particles size diluted with water at 2 mg/ml measured after 3 months at 5 degC by quasi-elastic light scattering method; assay type: physicochemical; conditions: buffer, 2191.5 h
Method in brief: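 Nanoassemblies made by nanoprecipitation in water as 2 mg/mL dispersions, stored at 5°C. Size checked after three months on samples diluted with water, by light scattering.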

[7] = tested on: MCF7; assay: Cytotoxicity against human MCF7 cells in presence of 10 mM DTT after 48 hrs by SRB assay; assay type: functional, cell-based; conditions: MCF7, 48 h
[8] = tested on: MCF7; assay: Cytotoxicity against human MCF7 cells after 48 hrs by SRB assay; assay type: functional, cell-based; conditions: MCF7, 48 h
Method in brief: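 Nanoassemblies diluted in culture medium and added at various concentrations for 48 h at 37°C/5% CO₂. Survival % vs untreated control; run thrice in triplicate; IC50 from dose–effect curves.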

[9] = tested on: A549; assay: Inhibition of microtubule bundle formation in human A549 cells assessed as cell shrinking at 200 ug/mL incubated for 1 hr by alpha-tubulin staining based fluorescence microscopy; method in brief: as §2
[10] = Stability of the compound in water assessed as compound mean nano particles size at 2 mg/ml by quasi-elastic light scattering method; assay type: physicochemical; conditions: buffer; method in brief: as §1
[11] = Stability of the compound in pH 7.5 phosphate buffer assessed as compound mean nano particles size at 2 mg/ml by quasi-elastic light scattering method; assay type: physicochemical; method in brief: as §1
[12] = Stability of the compound in pH 10.2 carbonate buffer assessed as compound mean nano particles size at 2 mg/ml by quasi-elastic light scattering method; assay type: physicochemical; method in brief: as §1
[13] = Stability in human serum at 37 degC assessed as ratio of HPLC area of peaks corresponding to intact compound at time zero at 2 mg/ml measured after 48 hrs; assay type: ADME, cell-free; conditions: read-out: Stability
[14] = Stability of the compound in pH 10.2 borate buffer assessed as compound mean nano particles size at 2 mg/ml by quasi-elastic light scattering method; assay type: physicochemical; method in brief: as §1
[15] = Stability in pH 9 borate buffer; assay type: physicochemical
[16] = tested on: A549; assay: Induction of microtubule bundling in human A549 cells at 200 ug/mL incubated for 1 hr by alpha-tubulin staining based fluorescence microscopy; assay type: cell-based
Method in brief: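 A549 cells grown in E-MEM with 10% FBS, 2 mM L-glutamine, penicillin and non-essential amino acids at 37°C, 5% CO2. Seeded at 50000 cells/ml on glass coverslips, exposed after 24 h. Then fixed and permeabilized in methanol at -20°C for 6 min and blocked in PBS+5% BSA. Stained with anti-α-tubulin (1:500), Alexa568 secondary and DAPI, and imaged by fluorescence microscopy.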

[17] = tested on: A549; assay: Binding affinity to microtubule in human A549 cells at 200 ug/mL incubated for 1 hr by alpha-tubulin staining based fluorescence microscopy; assay type: cell-based; method in brief: as §2

SMILES: CC(C)=CCC/C(C)=C/CC/C(C)=C/CC/C=C(\C)CC/C=C(\C)CCCOC(=O)CCCSSCCCC(=O)O[C@H]1[C@@H](C)CCC[C@H]2O[C@H]2C[C@@H](/C(C)=C/c2csc(C)n2)OC(=O)C[C@H](O)C(C)(C)C(=O)[C@@H]1C
- Stability [1]: 312.9 nm
- Stability [2]: 197.8 nm
- IC50 [3]: > 5000 nM
- Stability [4]: 201.5 nm
- inhibition [5]: Active
- Stability [6]: 191.1 nm
- IC50 [7]: 500 nM
- IC50 [8]: 1300 nM
- inhibition [9]: Active
- Stability [10]: 165.1 nm
- Stability [11]: 235.5 nm
- Stability [12]: 212.2 nm
- remaining at 48 h, 2 mg/ml [13]: 58%
- Stability [14]: 207.7 nm

SMILES: COc1cc([C@@H]2c3cc4c(cc3[C@H](O)[C@H]3COC(=O)[C@H]23)OCO4)cc(OC)c1OC [PODOFILOX]
- IC50 [3]: 59 nM
- inhibition [5]: Active
- IC50 [7]: 0.4 nM
- IC50 [8]: 0.1 nM
- inhibition [9]: Active

SMILES: COc1cc([C@@H]2c3cc4c(cc3[C@H](OC(=O)CCCSSCCCC(=O)OCCC/C(C)=C/CC/C(C)=C/CC/C=C(\C)CC/C=C(\C)CCC=C(C)C)[C@H]3COC(=O)[C@H]23)OCO4)cc(OC)c1OC
- Stability [1]: 676 nm
- Stability [2]: 428.3 nm
- IC50 [3]: 7640 nM
- Stability [4]: 275.9 nm
- inhibition [5]: Active
- Stability [6]: 215.3 nm
- IC50 [7]: 60 nM
- IC50 [8]: 400 nM
- inhibition [9]: Active
- Stability [10]: 185.9 nm
- Stability [11]: 201.5 nm
- Stability [12]: 242.9 nm
- remaining at 48 h, 2 mg/ml [13]: 52%
- Stability [14]: 202.3 nm

SMILES: COc1cc([C@@H]2c3cc4c(cc3[C@H](OC(=O)CCCCCCCCC(=O)OCCC/C(C)=C/CC/C(C)=C/CC/C=C(\C)CC/C=C(\C)CCC=C(C)C)[C@H]3COC(=O)[C@H]23)OCO4)cc(OC)c1OC
- Stability [1]: 720.3 nm
- Stability [2]: 629.2 nm
- Stability [4]: 287.5 nm
- Stability [6]: 210.5 nm
- IC50 [7]: 111000 nM
- IC50 [8]: 106000 nM
- Stability [10]: 180.5 nm
- Stability [11]: 193.5 nm
- Stability [12]: 315 nm
- Stability [15]: Stable
- remaining at 48 h, 2 mg/ml [13]: 82%
- Stability [14]: 211.3 nm

SMILES: CC[C@@]1(OC(=O)CCCCCCCCC(=O)OCCC/C(C)=C/CC/C(C)=C/CC/C=C(\C)CC/C=C(\C)CCC=C(C)C)C(=O)OCc2c1cc1n(c2=O)Cc2cc3ccccc3nc2-1
- Stability [1]: 461.1 nm
- Stability [2]: 375.4 nm
- Stability [4]: 275.9 nm
- Stability [6]: 172.4 nm
- IC50 [7]: 20100 nM
- IC50 [8]: 10500 nM
- Stability [10]: 160.2 nm
- Stability [11]: 201.5 nm
- Stability [12]: 242.9 nm
- Stability [15]: Stable
- remaining at 48 h, 2 mg/ml [13]: 85%
- Stability [14]: 202.3 nm

SMILES: C/C(=C\c1csc(C)n1)[C@@H]1C[C@@H]2O[C@@H]2CCC[C@H](C)[C@H](O)[C@@H](C)C(=O)C(C)(C)[C@@H](O)CC(=O)O1 [EPOTHILONE A]
- Activity [16]: Active
- IC50 [3]: > 5000 nM
- inhibition [5]: Active
- IC50 [7]: 0.8 nM
- IC50 [8]: 0.9 nM
- inhibition [9]: Active

SMILES: CC[C@@]1(OC(=O)CCCSSCCCC(=O)OCCC/C(C)=C/CC/C(C)=C/CC/C=C(\C)CC/C=C(\C)CCC=C(C)C)C(=O)OCc2c1cc1n(c2=O)Cc2cc3ccccc3nc2-1
- Stability [1]: 339.7 nm
- Stability [2]: 376.4 nm
- IC50 [3]: > 5000 nM
- Stability [4]: 224.3 nm
- Stability [6]: 210.2 nm
- IC50 [7]: 800 nM
- IC50 [8]: 8600 nM
- Stability [10]: 195.3 nm
- Stability [11]: 198.9 nm
- Stability [12]: 250.6 nm
- remaining at 48 h, 2 mg/ml [13]: 70%
- Stability [14]: 160.3 nm

SMILES: CC[C@@]1(O)C(=O)OCc2c1cc1n(c2=O)Cc2cc3ccccc3nc2-1 [CAMPTOTHECIN]
- IC50 [3]: 1300 nM
- IC50 [7]: 3 nM
- IC50 [8]: 0.5 nM

SMILES: CC(C)=CCC/C(C)=C/CC/C(C)=C/CC/C=C(\C)CC/C=C(\C)CCCOC(=O)CCCCCCCCC(=O)O[C@H]1[C@@H](C)CCC[C@H]2O[C@H]2C[C@@H](/C(C)=C/c2csc(C)n2)OC(=O)C[C@H](O)C(C)(C)C(=O)[C@@H]1C
- Stability [1]: 502.4 nm
- Stability [2]: 203.2 nm
- Stability [4]: 206 nm
- Stability [6]: 142.9 nm
- IC50 [7]: 45100 nM
- IC50 [8]: 40200 nM
- Stability [10]: 125.3 nm
- Stability [11]: 212.9 nm
- Stability [12]: 312.2 nm
- Stability [15]: Stable
- remaining at 48 h, 2 mg/ml [13]: 70%
- Stability [14]: 351.1 nm

SMILES: CC(=O)O[C@H]1C(=O)[C@@]2(C)[C@H]([C@H](OC(=O)c3ccccc3)[C@]3(O)C[C@H](OC(=O)[C@H](OC(=O)CCCCCCCCC(=O)OCCC/C(C)=C/CC/C(C)=C/CC/C=C(\C)CC/C=C(\C)CCC=C(C)C)[C@@H](NC(=O)c4ccccc4)c4ccccc4)C(C)=C1C3(C)C)[C@]1(OC(C)=O)CO[C@@H]1C[C@@H]2O
- Stability [1]: > 2 um
- Stability [2]: 391.2 nm
- Stability [4]: > 2 um
- Stability [6]: 110.5 nm
- IC50 [7]: 1530 nM
- IC50 [8]: 1210 nM
- Stability [10]: 107.9 nm
- Stability [11]: 125.6 nm
- Stability [12]: 635.9 nm
- Stability [15]: Stable
- remaining at 48 h, 2 mg/ml [13]: 95%
- Stability [14]: 161.4 nm

SMILES: CC(=O)O[C@H]1C(=O)[C@@]2(C)[C@H]([C@H](OC(=O)c3ccccc3)[C@]3(O)C[C@H](OC(=O)[C@H](O)[C@@H](NC(=O)c4ccccc4)c4ccccc4)C(C)=C1C3(C)C)[C@]1(OC(C)=O)CO[C@@H]1C[C@@H]2O [PACLITAXEL]
- Activity [16]: Active
- IC50 [3]: 82 nM
- inhibition [5]: Active
- inhibition [9]: Active

SMILES: CC(=O)O[C@H]1C(=O)[C@@]2(C)[C@H]([C@H](OC(=O)c3ccccc3)[C@]3(O)C[C@H](OC(=O)[C@H](OC(=O)CCCSSCCCC(=O)OCCC/C(C)=C/CC/C(C)=C/CC/C=C(\C)CC/C=C(\C)CCC=C(C)C)[C@@H](NC(=O)c4ccccc4)c4ccccc4)C(C)=C1C3(C)C)[C@]1(OC(C)=O)CO[C@@H]1C[C@@H]2O
- Activity [17]: Active
- Stability [1]: > 2 um
- Stability [2]: 462.4 nm
- IC50 [3]: 490 nM
- Stability [4]: > 2 um
- inhibition [5]: Active
- Stability [6]: 106.5 nm
- IC50 [7]: 3 nM
- IC50 [8]: 60 nM
- inhibition [9]: Active
- Stability [10]: 100.8 nm
- Stability [11]: 162.4 nm
- Stability [12]: 723.3 nm
- remaining at 48 h, 2 mg/ml [13]: 93%
- Stability [14]: 181.7 nm

SMILES: CC(=O)O[C@H]1C(=O)[C@@]2(C)[C@H]([C@H](OC(=O)c3ccccc3)[C@]3(O)C[C@H](OC(=O)[C@H](OC(=O)OCC/C(C)=C/CC/C(C)=C/CC/C=C(\C)CC/C=C(\C)CCC=C(C)C)[C@@H](NC(=O)c4ccccc4)c4ccccc4)C(C)=C1C3(C)C)[C@]1(OC(C)=O)CO[C@@H]1C[C@@H]2O
- Stability [6]: 181.1 nm
- IC50 [7]: 8700 nM
- IC50 [8]: 9100 nM
- remaining at 48 h, 2 mg/ml [13]: 94%
